Results of several laboratories.
Compare with care: the assays were run in different laboratories.
RET: Proto-oncogene tyrosine-protein kinase receptor Ret (RET, Homo sapiens, UniProt P07949)
Nos2: Nitric oxide synthase, inducible (Nos2, Mus musculus, UniProt P29477)
BAZ2A bromodomain: Bromodomain adjacent to zinc finger domain protein 2A, bromodomain (BAZ2A, Homo sapiens, UniProt Q9UIF9)

| Compound | target | effect on | mode | method | tested at | endpoint | result |
| --- | --- | --- | --- | --- | --- | --- | --- |
| O=C(Nc1ccc(NC(=O)c2ccoc2)cc1C(F)(F)F)Nc1ccc(NC(=O)c2ccoc2)cc1C(F)(F)F | RET | enzyme activity | inhibitor | radiometric | 10 µM | remaining activity | 101% |
| C=C(F)[C@](N)(CCCCN)C(=O)O | Lysine decarboxylase (Hafnia alvei, UniProt P05033) | enzyme activity | inhibitor | absorbance | – | KI (inactivation) | 620 µM |
| Cc1nn(C)c2ncc(C(=O)NC(=O)Nc3ccc(F)c(C(F)(F)F)c3)cc12 | C5a anaphylatoxin chemotactic receptor 1 (C5AR1, Homo sapiens, UniProt P21730) | ligand displacement | – | radioligand | 10 µM | inhibition | < 10% |
| Cc1ccc(C(=O)Nc2ccc(CN3CCN(C)CC3)c(C(F)(F)F)c2)cc1C#Cc1cnc2cccnn12 | Phosphatidylinositol 5-phosphate 4-kinase type-2 gamma (PIP4K2C, Homo sapiens, UniProt Q8TBX8) | cell-free assay | – | – | 23.5 nM | remaining signal | 99% |
| COCC(=O)Nc1cc(C(=O)N(C)CCc2c(C)n[nH]c2C)c2c(c1)ncn2Cc1ccc(F)cc1 | RET | enzyme activity | inhibitor | radiometric | 0.1 µM | remaining activity | 118% |
| O=C(NCCCNc1nc(Nc2cccc(NC(=O)N3CCCC3)c2)ncc1I)c1cccs1 | MAP/microtubule affinity-regulating kinase 4 (MARK4, Homo sapiens, UniProt Q96L34) | enzyme activity | inhibitor | radiometric | 1 µM | remaining activity | 2% |
| CN(C)C1CCN(CC#Cc2nn(C3CCCC3)c3nc(NCc4ccccc4)ncc23)C1 (centres unmarked) | Tyrosine-protein kinase Lck (LCK, Homo sapiens, UniProt P06239) | enzyme activity | inhibitor | FRET | 10 µM | inhibition | 78% |
| O=C(O)c1ncccc1O | Nos2 | enzyme activity | inhibitor | – | 1 mM | inhibition | > 40% |
| O=C(COc1ccc(Cl)cc1C(=O)Nc1ccccc1)Nc1cc(Cl)ccc1-n1cncn1 | RET | enzyme activity | inhibitor | radiometric | 10 µM | remaining activity | 111% |
| C[S+]([O-])c1ccc(-c2nc(-c3ccncc3)c(-c3ccc(F)cc3)[nH]2)cc1 (centres unmarked) | BAZ2A bromodomain | thermal stability | – | DSF | 10 µM | ΔTm | -0.19 °C |
| CCN(c1cc(C#CCN2CCOCC2)cc(C(=O)NCc2c(C)cc(C)[nH]c2=O)c1C)[C@H]1CC[C@H](N(C)CCOC)CC1 | Histone-lysine N-methyltransferase EZH1 (EZH1, Homo sapiens, UniProt Q92800) | enzyme activity | inhibitor | – | 1 µM | inhibition | 98% |
| CC(C)[C@@H]1NC(=O)[C@@H]2CCCN2C(=O)[C@H](Cc2ccccc2)NC(=O)CSC[C@@H](C(=O)N[C@@H](Cc2ccc(O)cc2)C(N)=O)NC(=O)[C@H](Cc2c[nH]c3ccccc23)NC(=O)[C@H](CCCCN)NC(=O)[C@H](Cc2ccccc2)N(C)C(=O)[C@H](Cc2ccccc2)NC1=O | Stimulator of interferon genes protein (STING1, Homo sapiens, UniProt Q86WV6, H232R) | thermal stability | – | DSF | 200 µM | ΔTm | 5.83 °C |
| Cc1cc2c(cc1N1C(=O)c3cccc4c(Cl)ccc(c34)C1=O)n(C)c(=O)n2C | BAZ2A bromodomain | thermal stability | – | DSF | 10 µM | ΔTm | 0 °C |
| O=c1occcc1O | Nos2 | enzyme activity | inhibitor | – | 1 mM | inhibition | > 40% |
| COCC(=O)Nc1cc(C(=O)NCCc2cnn(C)c2)cc2ncn(CCc3ccccc3)c12 | RET | enzyme activity | inhibitor | radiometric | 10 µM | remaining activity | 109% |
| Cn1cnc(Br)c1C1=CN(c2ncnc3[nH]cnc23)CCS1 | Serine/threonine-protein kinase LATS2 (LATS2, Homo sapiens, UniProt Q9NRM7) | enzyme activity | inhibitor | radiometric | 2 µM | inhibition | 83.8% |
| Cc1cccc(-n2ncc3c(O)c(C(=O)Nc4ccc(C)cc4F)c(=O)[nH]c32)c1 | RET | enzyme activity | inhibitor | radiometric | 10 µM | remaining activity | 79% |
| Cc1cnc(Nc2ccc(OCCN3CCCC3)cc2)nc1Nc1cccc(S(=O)(=O)NC(C)(C)C)c1 | BAZ2A bromodomain | thermal stability | – | DSF | 10 µM | ΔTm | -0.11 °C |
| COc1ccc(NC(=O)Nc2cc(C)c3nc(NC(=O)c4ccccc4)sc3c2)c(OC)c1 | RET | enzyme activity | inhibitor | radiometric | 10 µM | remaining activity | 98.8% |
| N#Cc1ccc(/C=C/CN(CC[C@H](N)C(=O)O)C[C@H]2O[C@@H](n3cnc4c(N)ncnc43)[C@H](O)[C@@H]2O)cc1 | Phenylethanolamine N-methyltransferase (PNMT, Homo sapiens, UniProt P11086) | enzyme activity | inhibitor | – | 10 µM | activity vs control | 67% |
